Laboratory results published in ChEMBL document CHEMBL1148779, “Synthesis and biological evaluation of imidazoquinoxalinones, imidazole analogues of pyrroloiminoquinone marine natural products” (J Med Chem, 2007).
Activity calls are given as the source filed them. The rule behind the calls is not given here.

How the values were obtained:
[1] = (§1) Growth inhibition of NCI60 cells; type: functional; details: Homo sapiens; for TGI: read-out: Log TGI (converted)
[2] = organism: Homo sapiens; experiment: Inhibition of human recombinant topoisomerase 2
Procedure, shortened: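 Relaxation assay with recombinant human topoisomerase II (p170), 4 units, and 0.25 µg supercoiled pRYG DNA. Buffer: 50 mM Tris pH 8.0, 120 mM KCl, 10 mM MgCl2, 0.5 mM DTT, 0.5 mM ATP. Drug was added in varying amounts for 45 min at 37 °C. Reactions were stopped with SDS and proteinase K, then extracted with chloroform/isoamyl alcohol. Products were run on a 1% agarose gel and stained with ethidium bromide. Etoposide was the positive control.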

[3] = tested on: BT-549; experiment: Growth inhibition of human BT549 cells; type: functional
[4] = tested on: MDA-MB-435; experiment: Growth inhibition of human MDA-MB-435 cells; type: functional
[5] = tested on: MDA-N; experiment: Growth inhibition of human MDA-N cells; type: functional
[6] = tested on: MDA-MB-231; experiment: Growth inhibition of human MDA-MB-231 cells; type: functional
[7] = tested on: NCI60; experiment: as §1; type: functional; details: Homo sapiens
[8] = Toxicity in mouse at 400 mg/kg, ip; type: organism-based; parameters: dose 400 mg/kg, route intraperitoneal; details: in vivo
Procedure, shortened: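 Acute toxicity in mice: the drug was formulated so that 400 mg/kg IP was given in 1 mL. Single IP doses of 400, 200 and 100 mg/kg were given (1, 0.5, 0.25 mL/mouse), using the body weight and strain planned for the hollow fiber assay. Mice were followed for 14 days for morbidity (body weight loss) and mortality. If mice died, the dose was halved serially in single mice until a tolerated dose was reached.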

[9] = tested on: HCT-116; experiment: Inhibition of human HCT116 cells; type: functional, cell-based
Procedure, shortened: (§2)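 MTT assay. HCT-116 cells were grown in McCoy's 5a with 10% FBS and 2 mM L-glutamine. A-431 cells were grown in DMEM with 10% FBS and 4 mM L-glutamine. Cells were plated at 10 000/well and dosed after 24 h. HCT-116 was tested at 0.3–100 µM and A-431 at 0.1–100 µM, for 48 h at 37 °C. MTT (final 0.3 mg/mL) was added for 3 h and formazan dissolved in DMSO. A570 was read and % cytotoxicity taken versus untreated control. Makaluvamine C at 10 µM was the positive control.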

[10] = tested on: A-431; experiment: Inhibition of human A431 cells; type: functional, cell-based; procedure, shortened: as §2

Row | SMILES | GI50 [1] | LC50 [1] | TGI [1] | also measured
1 | NC1=CC2=NCCn3cnc(c32)C1=O | 4.57 µM | 35.5 µM | 12.3 µM | –
2 | COc1cc([C@@H]2c3cc4c(cc3[C@@H](O[C@@H]3O[C@@H]5CO[C@@H](C)O[C@H]5[C@H](O)[C@H]3O)[C@H]3COC(=O)[C@H]23)OCO4)cc(OC)c1O | – | – | – | Activity [2]: Active
3 | CC(=O)NC1=C(C)C(=O)c2nc(C)n3c2C1=NCC3 | 52.5 µM | – | 81.3 µM | GI50 [3]: < 0.01 µM; GI50 [4]: 19.1 µM; GI50 [5]: 18.6 µM; GI50 [6]: 12.9 µM; Activity [7]: inactive
4 | O=C1C(NCCc2c[nH]c3ccccc23)=CC2=NCCn3cnc1c32 | 0.234 µM | 6.76 µM | 0.871 µM | Activity [2]: Active
5 | CC(=O)NC1=C(C)C(=O)c2nc(COC(C)=O)n3c2C1=NCC3 | – | – | – | Activity [7]: inactive
6 | O=C1C(NCCc2ccc(O)cc2)=CC2=NCCn3cnc1c32 | 2.51 µM | 40.7 µM | 14.1 µM | –
7 | O=C1C(NCc2ccccc2)=CC2=NCCn3cnc1c32 | 0.617 µM | 14.8 µM | 2.82 µM | MTD [8]: 12.5 mg/kg
8 | O=C1C(NCCO)=CC2=NCCn3cnc1c32 | 1.1 µM | 20 µM | 4.27 µM | –
9 | O=C1C(NCCc2ccccc2)=CC2=NCCn3cnc1c32 | 0.166 µM | 5.5 µM | 1.07 µM | –
10 | CC(=O)NC1=C(C)C(=O)c2ncn3c2C1=NCC3 | 46.8 µM | – | – | Activity [7]: inactive
11 | COCc1nc2c3n1CCN=C3C=C(N)C2=O | – | – | – | IC50 [9]: 3 µM; IC50 [10]: 3 µM
